From ChEMBL document CHEMBL1141591, “Lipophilic modifications to dinucleoside polyphosphates and nucleotides that confer antagonist properties at the platelet P2Y12 receptor” (J Med Chem, 2008) come the findings set out here.

Each structure is given as a SMILES string. Activity calls are given as the source filed them. No cut-off for these calls is given here.

One experiment deals with P2Y purinoceptor 2 (Homo sapiens, UniProt P41231). Put plainly: Agonist activity at P2Y2 receptor expressed in human 1321 cells by calcium mobilization assay. In kind it is functional, cell-based.
P2Y purinoceptor 2, sequence (P41231 whole entry): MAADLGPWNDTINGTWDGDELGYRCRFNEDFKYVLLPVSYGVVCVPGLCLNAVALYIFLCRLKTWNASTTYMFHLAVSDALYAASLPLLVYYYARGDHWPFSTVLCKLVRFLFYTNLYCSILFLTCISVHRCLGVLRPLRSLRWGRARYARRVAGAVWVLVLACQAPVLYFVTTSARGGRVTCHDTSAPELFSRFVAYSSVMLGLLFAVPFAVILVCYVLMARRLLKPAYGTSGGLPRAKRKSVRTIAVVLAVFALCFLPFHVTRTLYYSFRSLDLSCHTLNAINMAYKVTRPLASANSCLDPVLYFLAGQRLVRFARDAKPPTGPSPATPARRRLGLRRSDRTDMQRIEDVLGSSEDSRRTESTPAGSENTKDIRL
Experiment [1] concerns the target P2Y purinoceptor 12 (Homo sapiens) (UniProt Q9H244). Kind of experiment: Antagonist activity at P2Y12 receptor assessed as inhibition of ADP-induced human platelet aggregation by washed platelet assay at 100 uM. Format: functional. Put shortly:
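Blood from healthy volunteers was anticoagulated with ACD and spun at 180g for 15 min to give PRP. Platelets were washed three times in HEPES-buffered saline, pH 7.4, with 0.2% BSA and 5 µM PGI2, then resuspended with 0.25 U/mL apyrase. The suspension held 1 mg/mL fibrinogen at 37 °C, stirred at 1000 rpm. Compound (usually 1 nM–100 µM) was added for 2 min, then ADP at EC90 (usually 1–10 µM). Optical aggregation was recorded for 8 min. IC50 came from a four-parameter logistic fit.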

For experiment [2], the target named is T1, P2Y purinoceptor 6 (Homo sapiens, UniProt Q15077). Kind of experiment: Agonist activity at P2Y6 receptor expressed in human 1321 cells at 100 uM by calcium mobilization assay. Format: functional, cell-based. Put shortly: (§1)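 1321N1 human astrocytoma cells expressing the recombinant receptor were loaded with Fluo-3 AM (2.5 µM final) for 60 min at 25 °C. Assay buffer: KCl 10, NaCl 118, CaCl2 2.5, MgCl2 1, HEPES 20, glucose 10 mM, pH 7.4. Cells were washed and then stimulated with compound. Intracellular calcium was read as the change in fluorescence (FLIPR). Values are EC50 in µM. SR means 5–20% of maximal response at the top concentration, usually 100 µM. NR means no response.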
T1 sequence (Q15077 whole entry): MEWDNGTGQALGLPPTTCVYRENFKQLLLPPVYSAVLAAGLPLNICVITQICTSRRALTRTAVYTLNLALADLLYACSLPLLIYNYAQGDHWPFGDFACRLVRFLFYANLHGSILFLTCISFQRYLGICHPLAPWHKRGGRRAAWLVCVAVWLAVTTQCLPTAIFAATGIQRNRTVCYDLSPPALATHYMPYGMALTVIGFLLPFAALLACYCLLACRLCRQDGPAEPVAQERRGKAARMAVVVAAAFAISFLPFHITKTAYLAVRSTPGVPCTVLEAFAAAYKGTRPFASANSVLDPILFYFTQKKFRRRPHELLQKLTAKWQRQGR

Experiment [3] has as its target T2, P2Y purinoceptor 1 (Homo sapiens, UniProt P47900). Kind of experiment: Agonist at human recombinant P2Y1 receptor expressed in human 1321 cells by calcium mobilization assay. Format: functional, cell-based. In outline:
as §1
(A change in cytosolic calcium serves as a functional read-out for many receptors and channels.)

The target in experiment [4] is T1, P2Y purinoceptor 6. Put plainly: Agonist activity at P2Y6 receptor expressed in human 1321 cells by calcium mobilization assay. Format: functional, cell-based. In outline: as §1
For experiment [5], the target named is T2, P2Y purinoceptor 1. Put plainly: Agonist activity at human recombinant P2Y1 receptor expressed in human 1321 cells at 100 uM by calcium mobilization assay. In kind it is functional, cell-based. In outline: as §1
In experiment [6] the target is P2Y purinoceptor 12 (Homo sapiens) (UniProt Q9H244). Kind of experiment: Antagonist activity at P2Y12 receptor assessed as inhibition of 2-MeS-ADP-induced human platelet aggregation. In kind it is functional. In outline:
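Washed human platelets (ACD-anticoagulated blood, PGI2/apyrase washes) with 1 mg/mL fibrinogen at 37 °C, stirred. Concentration–response curves to 2-MeS-ADP were run alone and with antagonist at 1, 3, 10, 30 or 100 µM. Aggregation was read optically. Schild (Arunlakshana-Schild) analysis gave KB and slope.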

Experiment [7] shares this target. Put plainly: Reversal of antagonist activity at P2Y12 receptor in human washed platelets pretreated at 50 uM for 3 mins before addition of 2-Me-S-ADP and fibrinogen. In kind it is functional. Put shortly:
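Washed human platelets were incubated with 50 µM antagonist for 3 min at 37 °C without fibrinogen. One set was then stimulated directly with 2-MeS-ADP plus fibrinogen. The other set was centrifuged once, resuspended in drug-free medium, and then stimulated. Optical aggregation was monitored for 6–8 min.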

T2 sequence (P47900 whole entry): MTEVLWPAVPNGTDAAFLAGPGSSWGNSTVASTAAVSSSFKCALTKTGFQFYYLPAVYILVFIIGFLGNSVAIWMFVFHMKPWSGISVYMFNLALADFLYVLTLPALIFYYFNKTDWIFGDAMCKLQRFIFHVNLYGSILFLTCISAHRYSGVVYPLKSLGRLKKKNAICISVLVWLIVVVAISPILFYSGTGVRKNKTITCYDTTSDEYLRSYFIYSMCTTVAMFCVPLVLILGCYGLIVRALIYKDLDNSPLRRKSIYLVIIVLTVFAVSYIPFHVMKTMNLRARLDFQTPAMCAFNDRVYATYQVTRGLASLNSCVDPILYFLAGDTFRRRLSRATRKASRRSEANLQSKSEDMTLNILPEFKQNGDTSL
P2Y purinoceptor 12 (Homo sapiens), sequence (Q9H244 whole entry): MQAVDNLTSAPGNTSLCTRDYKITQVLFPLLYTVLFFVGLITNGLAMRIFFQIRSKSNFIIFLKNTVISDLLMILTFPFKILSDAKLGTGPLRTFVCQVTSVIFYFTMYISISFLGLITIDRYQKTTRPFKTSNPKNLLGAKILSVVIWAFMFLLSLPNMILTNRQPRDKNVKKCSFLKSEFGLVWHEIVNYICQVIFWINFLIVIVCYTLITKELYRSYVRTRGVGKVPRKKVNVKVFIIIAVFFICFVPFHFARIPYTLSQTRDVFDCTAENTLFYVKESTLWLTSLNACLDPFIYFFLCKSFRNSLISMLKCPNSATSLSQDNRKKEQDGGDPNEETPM

Broadly, the EC50 is the concentration at which the effect is half-maximal. As usually defined, the inhibition is how much of the control response was suppressed. For `Nc1ncnc2c1ncn2[C@@H]1O[C@H](COP(=O)(O)OP(=O)(O)OP(=O)(O)OP(=O)(O)OC[C@@H]2O[C@H](n3cnc4c(N)ncnc43)[C@@H](O)[C@H]2O)[C@@H](O)[C@H]1O`, the EC50 at P2Y purinoceptor 2 is 0.072 µM; at P2Y purinoceptor 1 [3], 0.426 µM. Moreover, the inhibition in experiment [1] stood at 63%. Also, at P2Y purinoceptor 6 [2], the result was inactive.
In the case of `Nc1ncnc2c1ncn2[C@@H]1O[C@H](COP(=O)(O)OP(=O)(O)O)[C@H]2O[C@@H](Cc3ccccc3)O[C@H]21`, the EC50 on P2Y purinoceptor 2 was 13.9 µM; on P2Y purinoceptor 1 [3] it was 4.39 µM. The outcome on P2Y purinoceptor 6 [2] was inactive.
With `CCCC1O[C@@H]2[C@H](O1)[C@@H](COP(=O)(O)OP(=O)(O)OP(=O)(O)OP(=O)(O)OC[C@@H]1O[C@H](n3ccc(=O)[nH]c3=O)[C@@H](O)[C@H]1O)O[C@H]2n1ccc(=O)[nH]c1=O` (some centres undefined), the EC50 at P2Y purinoceptor 2 is 0.098 µM; at P2Y purinoceptor 6 [4], 30 µM. Further, the inhibition in experiment [1] worked out at 44%. Besides, the outcome on P2Y purinoceptor 1 [5] was inactive.
A word on the Kb: it is the equilibrium dissociation constant of an antagonist, usually derived from a functional assay. `O=c1ccn([C@@H]2O[C@H](COP(=O)(O)OP(=O)(O)OP(=O)(O)OP(=O)(O)OC[C@@H]3O[C@H](n4ccc(=O)[nH]c4=O)[C@H]4OC(Cc5ccccc5)O[C@H]43)[C@H]3OC(Cc4ccccc4)O[C@H]32)c(=O)[nH]1` (some centres undefined): the Kb in experiment [6] was found to be 0.249 µM. In experiment [7], the outcome was Active. On P2Y purinoceptor 2, the EC50 amounted to 14.6 µM. In addition, the Activity at P2Y purinoceptor 6 [2] was more than 5%. The outcome at P2Y purinoceptor 1 [5] was inactive.
Regarding `O=C(Nc1ccccc1)Nc1ncnc2c1ncn2[C@@H]1O[C@H](COP(=O)(O)OP(=O)(O)O)[C@@H](O)[C@H]1O`, the values for the EC50 at P2Y purinoceptor 2, at P2Y purinoceptor 6 [4] and at P2Y purinoceptor 1 [3] were 9.4 µM, 9.75 µM and 2.63 µM, respectively.
